Laboratory results reported in ChEMBL document CHEMBL4196105, “Discovery of β-Arrestin Biased Ligands of 5-HT7R” (J Med Chem, 2018).
One block for each molecule: values may come before it.

Legend:
Mus musculus [1] = assay: Sleep promoting activity in C57B1/6J mouse assessed as decrease in total rapid eye movement sleep time at 30 mg/kg, ip measured over 8 hrs by electroencephalogram method; type: functional; parameters: scale not given: the % may be the effect or the level left
Method in brief: (§1)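 Adult male C57Bl/6J mice, 10 weeks old, with parietal EEG screw electrodes implanted under ketamine. EEG and EMG recorded for 8 h from 9 AM, starting one day before dosing as baseline. On test day, 30 mg/kg i.p. at the start of the light phase, with EEG/EMG recorded for 8 h and scored in 2-h bins. n = 6-9 per group; mean ± SEM versus vehicle.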

[2] = AUClast in ICR mouse at 5 mg/kg, iv by LC-MS/MS analysis; type: ADME, organism-based; parameters: dose 5 mg/kg, time 0 - last, route intravenous; details: in vivo
Method in brief: (§2)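 Male ICR mice, 7~8 weeks, 30 ± 5 g; single dose 5 mg/kg IV (n = 5) or 50 mg/kg oral (n = 4). Plasma protein-precipitated with acetonitrile containing internal standard, then LC-MS/MS. Non-compartmental analysis; AUClast by trapezoidal rule. Mean ± SD.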

[3] = Tmax in ICR mouse at 5 mg/kg, iv by LC-MS/MS analysis; type: ADME, organism-based; details: in vivo; method in brief: as §2
CYP2C19 = CYP2C19 (Homo sapiens, UniProt P33261); assay: Inhibition of CYP2C19 in human liver microsomes assessed as remaining activity at 10 uM using S-mephenytoin as substrate preincubated for 5 mins followed by addition of NADPH generating system measured after 15 mins by LC-MS analysis; type: ADME; details: probe S-mephenytoin, read-out: Activity
CYP2C19, sequence (P33261 whole entry): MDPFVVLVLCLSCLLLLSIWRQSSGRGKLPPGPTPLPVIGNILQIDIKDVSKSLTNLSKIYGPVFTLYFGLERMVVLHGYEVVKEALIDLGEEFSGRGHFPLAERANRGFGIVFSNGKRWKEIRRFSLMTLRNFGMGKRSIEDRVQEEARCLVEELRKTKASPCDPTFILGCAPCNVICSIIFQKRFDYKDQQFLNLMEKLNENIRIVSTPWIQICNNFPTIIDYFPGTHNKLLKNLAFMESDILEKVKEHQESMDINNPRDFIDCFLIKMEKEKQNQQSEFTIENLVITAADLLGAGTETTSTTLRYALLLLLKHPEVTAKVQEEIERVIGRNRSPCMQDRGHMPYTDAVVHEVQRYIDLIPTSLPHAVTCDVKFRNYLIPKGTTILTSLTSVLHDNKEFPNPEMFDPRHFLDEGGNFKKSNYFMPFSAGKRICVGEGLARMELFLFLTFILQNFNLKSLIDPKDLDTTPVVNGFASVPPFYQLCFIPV
Method in brief: (§3)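 Human liver microsomes 0.25 mg/ml in 0.1 M phosphate, pH 7.4, with a probe cocktail: phenacetin 50 μM, diclofenac 10 μM, S-mephenytoin 100 μM, dextromethorphan 5 μM, midazolam 2.5 μM. Test compound at 10 μM versus 0 μM control. 5 min at 37 °C, then NADPH-generating system for 15 min. Acetonitrile quench; metabolites measured by LC/MS as % remaining activity.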

CYP1A2 = target: T1, CYP1A2 (Homo sapiens, UniProt P05177); assay: Inhibition of CYP1A2 in human liver microsomes assessed as remaining activity at 10 uM using phenacetin as substrate preincubated for 5 mins followed by addition of NADPH generating system measured after 15 mins by LC-MS analysis; type: ADME; details: probe phenacetin, read-out: Activity; method in brief: as §3
T1 sequence (P05177 whole entry): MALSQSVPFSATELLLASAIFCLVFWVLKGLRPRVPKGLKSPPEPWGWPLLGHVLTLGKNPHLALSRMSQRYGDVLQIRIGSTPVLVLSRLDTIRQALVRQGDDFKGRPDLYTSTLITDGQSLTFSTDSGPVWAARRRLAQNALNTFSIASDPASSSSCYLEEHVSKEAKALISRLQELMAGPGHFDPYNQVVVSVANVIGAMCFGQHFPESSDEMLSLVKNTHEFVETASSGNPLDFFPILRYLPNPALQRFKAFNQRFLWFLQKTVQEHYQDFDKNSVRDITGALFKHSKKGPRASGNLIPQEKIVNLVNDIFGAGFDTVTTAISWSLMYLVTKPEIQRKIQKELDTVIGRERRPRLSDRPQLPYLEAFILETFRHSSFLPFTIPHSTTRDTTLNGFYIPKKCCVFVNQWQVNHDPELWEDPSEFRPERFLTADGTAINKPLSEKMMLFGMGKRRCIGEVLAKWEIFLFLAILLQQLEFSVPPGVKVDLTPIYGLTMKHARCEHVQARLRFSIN

[4] = Tmax in ICR mouse at 50 mg/kg, po by LC-MS/MS analysis; type: ADME, organism-based; details: in vivo
Method in brief: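 Male ICR mice, 7~8 weeks, 30 ± 5 g, given a single oral dose of 50 mg/kg (n = 4). Carotid-artery blood was sampled at 0, 0.25, 0.5, 1, 2, 4, 6 and 8 h. Plasma was protein-precipitated with acetonitrile containing internal standard and quantified by LC-MS/MS on a C18 gradient. Parameters came from non-compartmental analysis and are reported as mean ± SD.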

Mus musculus [5] = assay: Sleep promoting activity in C57B1/6J mouse assessed as decrease in total rapid eye movement sleep time at 30 mg/kg, ip measured over 4 hrs by electroencephalogram method; type: functional; parameters: scale not given: the % may be the effect or the level left; method in brief: as §1
[6] = Terminal half-life in ICR mouse at 50 mg/kg, po by LC-MS/MS analysis; type: ADME, organism-based; details: in vivo, read-out: beta t1/2 (converted); method in brief: as §2
[7] = Cmax in ICR mouse at 5 mg/kg, iv by LC-MS/MS analysis; type: ADME, organism-based; parameters: dose 5 mg/kg, route intravenous; details: in vivo; method in brief: as §2
[8] = Terminal half-life in ICR mouse at 5 mg/kg, iv by LC-MS/MS analysis; type: ADME, organism-based; details: in vivo, read-out: beta t1/2 (converted); method in brief: as §2
CYP2C9 = CYP2C9 (Homo sapiens, UniProt P11712); assay: Inhibition of CYP2C9 in human liver microsomes assessed as remaining activity at 10 uM using diclofenac as substrate preincubated for 5 mins followed by addition of NADPH generating system measured after 15 mins by LC-MS analysis; type: ADME; details: probe diclofenac, read-out: Activity; method in brief: as §3
CYP2C9, sequence (P11712 whole entry): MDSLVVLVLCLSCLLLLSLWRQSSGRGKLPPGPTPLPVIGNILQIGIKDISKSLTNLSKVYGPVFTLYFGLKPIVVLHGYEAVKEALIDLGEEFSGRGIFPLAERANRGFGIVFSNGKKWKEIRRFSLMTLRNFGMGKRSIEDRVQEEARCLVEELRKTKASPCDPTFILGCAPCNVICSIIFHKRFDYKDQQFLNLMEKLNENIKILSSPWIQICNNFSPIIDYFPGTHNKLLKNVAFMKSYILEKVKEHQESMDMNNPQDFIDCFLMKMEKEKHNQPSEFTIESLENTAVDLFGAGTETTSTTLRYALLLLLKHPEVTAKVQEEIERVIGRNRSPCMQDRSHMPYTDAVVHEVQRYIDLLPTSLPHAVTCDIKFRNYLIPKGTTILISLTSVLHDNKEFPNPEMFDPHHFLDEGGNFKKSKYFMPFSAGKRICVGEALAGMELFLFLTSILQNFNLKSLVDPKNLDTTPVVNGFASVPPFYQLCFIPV

Mus musculus [9] = assay: Toxicity in ICR mouse assessed as mortality at 5 mg/kg, iv; type: organism-based; details: in vivo
Method in brief: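 Observed in male ICR mice (7~8 weeks, 30 ± 5 g; n = 5) during a pharmacokinetic study after a single intravenous dose. Mice were held at 23 ± 3° and about 55% ± 10% humidity with standard feed and tap water. Blood was drawn via carotid artery from 0.08 to 8 h after dosing.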

[10] = target: 5-hydroxytryptamine receptor 7 (Homo sapiens, UniProt P34969); assay: Displacement of [3H]LSD from human 5-HT7 receptor expressed in HEK cell membranes after 1.5 hrs by microbeta scintillation counting method
5-hydroxytryptamine receptor 7, sequence (P34969 whole entry): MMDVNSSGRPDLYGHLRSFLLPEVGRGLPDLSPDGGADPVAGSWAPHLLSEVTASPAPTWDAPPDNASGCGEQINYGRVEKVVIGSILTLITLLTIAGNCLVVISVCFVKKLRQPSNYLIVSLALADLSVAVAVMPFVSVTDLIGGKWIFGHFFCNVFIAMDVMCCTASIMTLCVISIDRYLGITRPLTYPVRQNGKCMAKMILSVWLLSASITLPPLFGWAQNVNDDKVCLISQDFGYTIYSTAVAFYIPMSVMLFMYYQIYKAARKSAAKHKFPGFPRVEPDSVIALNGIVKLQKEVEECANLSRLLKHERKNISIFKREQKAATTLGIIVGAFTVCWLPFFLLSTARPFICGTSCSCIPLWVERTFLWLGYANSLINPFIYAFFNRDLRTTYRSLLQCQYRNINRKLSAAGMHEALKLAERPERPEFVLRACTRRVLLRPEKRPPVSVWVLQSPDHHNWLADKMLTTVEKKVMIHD

Homo sapiens = species on record: Homo sapiens; assay: Selectivity index, ratio of Ki for human 5-HT1A receptor to Ki for human 5-HT7 receptor
Method in brief: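 Selectivity index taken as Ki at the other 5-HT receptor subtype divided by Ki at 5-HT7R, each from [3H]LSD membrane binding run by the NIMH PDSP. Ki values are means of at least three experiments in triplicate.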

SMILES: Clc1ccc(-c2n[nH]c3c2CCNCC3)cc1
Activity (Mus musculus [1]): 36.7%
AUC(0-t) [2]: 4.9 µg·h/mL
Tmax [3]: 6.6 min
activity at 0.25 h, 10 µM (CYP2C19): > 100%
activity at 0.25 h, 10 µM (CYP1A2): 86%
Tmax [4]: 1.37 h
Activity (Mus musculus [5]): 69.4%
half-life [6]: 2.77 h
Cmax [7]: 2.2 µg/mL
half-life [8]: 1.78 h
activity at 0.25 h, 10 µM (CYP2C9): > 100%
Activity (Mus musculus [9]): Non-Toxic

Ki [10]: 0.104 µM
Ratio Ki (Homo sapiens): 18
SMILES: Fc1ccc(-c2n[nH]c3c2CCNCC3)cc1
